Measured values: ChEMBL document CHEMBL1123888, “Aldosterone antagonists. 2. Synthesis and biological activities of 11,12-dehydropregnane derivatives” (J Med Chem, 1987)
The source made the active and inactive calls. The calls are words filed in the database; no cut-off is given here.

Tests used:
[1] = target: T1, Mineralocorticoid receptor (Rattus norvegicus) (UniProt P22199); experiment: Antagonist activity against Mineralocorticoid receptor was determined after subcutaneous administration in Male Sprague Dawley rats; assay type: functional, organism-based
T1 sequence (whole entry): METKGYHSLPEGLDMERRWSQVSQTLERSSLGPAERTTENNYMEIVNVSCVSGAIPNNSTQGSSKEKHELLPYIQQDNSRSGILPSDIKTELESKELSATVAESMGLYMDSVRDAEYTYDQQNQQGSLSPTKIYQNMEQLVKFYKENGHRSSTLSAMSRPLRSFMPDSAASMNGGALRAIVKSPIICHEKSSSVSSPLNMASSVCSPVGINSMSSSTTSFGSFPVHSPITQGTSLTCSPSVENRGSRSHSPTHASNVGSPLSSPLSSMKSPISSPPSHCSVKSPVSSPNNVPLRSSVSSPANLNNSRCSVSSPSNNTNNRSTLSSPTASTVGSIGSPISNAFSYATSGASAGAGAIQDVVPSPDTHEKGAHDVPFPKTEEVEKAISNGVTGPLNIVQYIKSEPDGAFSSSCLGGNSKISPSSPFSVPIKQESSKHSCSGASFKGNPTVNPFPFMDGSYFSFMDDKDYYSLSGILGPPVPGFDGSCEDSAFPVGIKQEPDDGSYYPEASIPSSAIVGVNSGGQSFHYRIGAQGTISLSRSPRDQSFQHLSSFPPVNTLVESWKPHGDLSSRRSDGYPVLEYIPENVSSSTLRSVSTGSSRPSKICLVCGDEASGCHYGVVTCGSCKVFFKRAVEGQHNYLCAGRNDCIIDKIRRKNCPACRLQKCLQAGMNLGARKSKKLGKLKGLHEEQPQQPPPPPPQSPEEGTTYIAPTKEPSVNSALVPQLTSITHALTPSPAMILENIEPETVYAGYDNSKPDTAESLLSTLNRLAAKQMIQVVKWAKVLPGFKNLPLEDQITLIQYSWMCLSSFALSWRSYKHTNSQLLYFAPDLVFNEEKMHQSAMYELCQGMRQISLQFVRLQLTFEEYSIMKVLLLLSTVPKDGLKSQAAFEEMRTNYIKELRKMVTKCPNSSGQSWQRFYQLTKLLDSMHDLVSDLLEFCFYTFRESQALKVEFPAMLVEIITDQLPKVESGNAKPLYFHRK
How it was run: (§1)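 Male rats were bilaterally adrenalectomized (bioassay modified from Kagawa). Ald (1 µg/kg) was given sc, immediately followed by test compound in sesame oil sc or orally. Urine was collected from 2 to 6 h after steroid. Potency came from the urinary Na/K ratio of sample versus control, with 95% confidence limits.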

[2] = target: T1, Mineralocorticoid receptor (Rattus norvegicus); experiment: Relative binding affinity to the rat mineralocorticoid receptor determined in rat renal cytosol using [3]Ald as ligand
How it was run: (§2)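 Renal cytosol came from male Sprague-Dawley rats (4-8 weeks) adrenalectomized bilaterally 1 or 2 days earlier. It was incubated with various competitor concentrations and about 1 nM [3H]Ald for 42-48 h at 0 °C or 100-120 min at 25 °C. Bound and free steroid were separated by DCC.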

[3] = target: T2, Progesterone receptor (Rattus norvegicus) (UniProt Q63449); experiment: Relative binding affinity against progesterone receptor determined in rat […] cytosol using [3H]DHT as ligand
T2 sequence (whole entry): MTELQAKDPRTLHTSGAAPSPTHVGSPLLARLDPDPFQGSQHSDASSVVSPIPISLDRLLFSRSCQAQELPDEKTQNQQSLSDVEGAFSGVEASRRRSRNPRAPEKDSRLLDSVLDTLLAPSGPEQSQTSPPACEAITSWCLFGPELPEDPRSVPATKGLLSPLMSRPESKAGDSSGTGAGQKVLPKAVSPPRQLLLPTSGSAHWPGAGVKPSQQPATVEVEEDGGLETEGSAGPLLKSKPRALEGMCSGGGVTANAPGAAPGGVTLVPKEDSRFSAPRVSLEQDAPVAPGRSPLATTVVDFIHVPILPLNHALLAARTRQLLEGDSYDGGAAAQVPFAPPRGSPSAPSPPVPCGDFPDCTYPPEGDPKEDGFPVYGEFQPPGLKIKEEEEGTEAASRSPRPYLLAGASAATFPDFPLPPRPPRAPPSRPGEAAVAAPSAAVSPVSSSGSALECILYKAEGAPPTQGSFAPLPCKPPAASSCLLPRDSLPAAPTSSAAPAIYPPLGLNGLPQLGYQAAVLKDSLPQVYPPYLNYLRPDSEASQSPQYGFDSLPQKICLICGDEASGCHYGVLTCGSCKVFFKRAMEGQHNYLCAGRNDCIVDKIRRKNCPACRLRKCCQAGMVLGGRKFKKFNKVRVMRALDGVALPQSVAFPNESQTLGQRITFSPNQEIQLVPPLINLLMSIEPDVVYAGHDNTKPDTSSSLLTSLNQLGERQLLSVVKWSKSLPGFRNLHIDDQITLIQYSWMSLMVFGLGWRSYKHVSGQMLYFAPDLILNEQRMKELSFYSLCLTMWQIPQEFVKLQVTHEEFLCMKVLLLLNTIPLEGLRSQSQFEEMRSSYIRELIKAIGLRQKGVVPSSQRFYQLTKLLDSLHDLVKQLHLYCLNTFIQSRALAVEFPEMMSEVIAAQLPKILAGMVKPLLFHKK

[4] = target: T1, Mineralocorticoid receptor (Rattus norvegicus); experiment: Relative binding affinity against mineralocorticoid receptor determined in rat renal cytosol using [3]Ald as ligand; how it was run: as §2
[5] = target: T1, Mineralocorticoid receptor (Rattus norvegicus); experiment: Relative binding affinity against Mineralocorticoid receptor in Male Sprague-Dawley rats; how it was run: as §2
[6] = target: T1, Mineralocorticoid receptor (Rattus norvegicus); experiment: In vivo relative Mineralocorticoid activity in Male Sprague-Dawley rats; assay type: functional, organism-based
[7] = target: T1, Mineralocorticoid receptor (Rattus norvegicus); experiment: Antagonist activity against Mineralocorticoid receptor after subcutaneous administration in Male Sprague Dawley rats; (+) =positive; assay type: functional, organism-based; conditions: filed as antagonist; how it was run: as §1
[8] = target: T1, Mineralocorticoid receptor (Rattus norvegicus); experiment: Displacement of [3]Aldosterone from mineralocorticoid receptor of rat renal cytosol at 0 degree Centigrade; how it was run: as §2
[9] = target: T3, Androgen receptor (Rattus norvegicus) (UniProt P15207); experiment: Relative binding affinity against Androgen receptor in Male Sprague-Dawley rats
T3 sequence (whole entry): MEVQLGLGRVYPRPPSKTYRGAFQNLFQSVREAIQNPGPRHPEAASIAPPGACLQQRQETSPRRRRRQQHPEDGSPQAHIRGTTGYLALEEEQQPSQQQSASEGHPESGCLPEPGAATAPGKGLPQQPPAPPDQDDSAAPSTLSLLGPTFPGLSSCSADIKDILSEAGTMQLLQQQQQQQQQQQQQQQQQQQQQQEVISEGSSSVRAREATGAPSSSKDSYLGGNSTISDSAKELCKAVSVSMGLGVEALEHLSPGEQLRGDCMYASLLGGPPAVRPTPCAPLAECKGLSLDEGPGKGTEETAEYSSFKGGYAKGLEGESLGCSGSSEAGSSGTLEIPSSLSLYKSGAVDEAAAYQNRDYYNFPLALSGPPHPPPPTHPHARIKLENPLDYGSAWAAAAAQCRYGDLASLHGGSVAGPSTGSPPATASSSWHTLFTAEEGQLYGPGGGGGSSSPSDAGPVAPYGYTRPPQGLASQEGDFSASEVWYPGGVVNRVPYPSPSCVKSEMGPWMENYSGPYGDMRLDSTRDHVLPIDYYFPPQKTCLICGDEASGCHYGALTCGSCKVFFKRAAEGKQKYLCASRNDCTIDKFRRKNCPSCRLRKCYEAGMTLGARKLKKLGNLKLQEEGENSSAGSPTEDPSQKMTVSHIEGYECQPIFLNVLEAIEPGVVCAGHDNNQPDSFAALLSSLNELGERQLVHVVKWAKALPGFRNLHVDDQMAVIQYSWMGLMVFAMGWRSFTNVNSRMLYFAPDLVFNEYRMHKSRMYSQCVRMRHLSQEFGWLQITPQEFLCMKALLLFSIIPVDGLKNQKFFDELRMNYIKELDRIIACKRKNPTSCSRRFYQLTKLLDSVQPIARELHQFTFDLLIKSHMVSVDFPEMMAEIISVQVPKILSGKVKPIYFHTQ
How it was run: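 Rat ventral prostate cytosol from 4-8-week-old rats castrated 1 day earlier. Incubated with various competitor concentrations and about 1 nM [3H]DHT or [3H]methyltrienolone for 16-20 h at 0 °C. Bound and free steroid separated by dextran-coated charcoal.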

[10] = target: T3, Androgen receptor (Rattus norvegicus); experiment: In vivo relative androgenic activity in Male Sprague-Dawley rats; assay type: functional, organism-based
[11] = organism: Rattus norvegicus; experiment: Displacement of [3H]promegestone from progestin receptor of rat uterine cytosol at 0 degree Centigrade
How it was run: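 Uteri from estradiol-primed rats supplied the cytosol. It was incubated with various competitor concentrations and about 1 nM [3H]promegestone for 16-20 h at 0 °C. Bound and free steroid were separated by DCC. RBA (progesterone = 100%) = 100 × ratio of the 50%-inhibition concentrations of standard and competitor.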

[12] = target: T1, Mineralocorticoid receptor (Rattus norvegicus); experiment: Agonist activity against Mineralocorticoid receptor was determined after subcutaneous administration in Male Sprague Dawley rats; (+) =positive; assay type: functional, organism-based; conditions: filed as agonist
[13] = target: T1, Mineralocorticoid receptor (Rattus norvegicus); experiment: Antagonist activity against Mineralocorticoid receptor after oral administration in Male Sprague Dawley rats; (+) =positive; assay type: functional, organism-based; conditions: filed as antagonist; how it was run: as §1
[14] = target: T1, Mineralocorticoid receptor (Rattus norvegicus); experiment: Antagonist activity against Mineralocorticoid receptor after po administration in Male Sprague Dawley rats; (-) = negative; assay type: functional, organism-based; how it was run: as §1
[15] = target: T2, Progesterone receptor (Rattus norvegicus); experiment: Relative binding affinity against progesterone receptor in […]
[16] = target: T2, Progesterone receptor (Rattus norvegicus); experiment: In vivo relative Progestational activity in Male Sprague-Dawley rats was determined.; assay type: functional, organism-based

For CC(=O)S[C@@H]1CC2=CC(=O)CCC2(C)C2C=CC3(C)C(C4CC4[C@@]34CCC(=O)O4)C21 (stereo partly drawn), the Activity [1] was “inactive”, the RBA [2] was greater than 1000% and the RBA [3] was 89%. It also gave an RBA [4] of 370%.
For CC12CCC(=O)C=C1CCC1C2C=CC2(C)C(C(=O)CO)CCC12 (stereo not drawn), the relative binding affinity (RBA) [5] was 150 and the Relative activity [6] was 1.
With CC(C)(C)C(=O)S[C@@H]1CC2=CC(=O)CCC2(C)C2C=CC3(C)C(CC[C@@]34CCC(=O)O4)C21 (stereo partly drawn) the RBA [2] was 42%, the RBA [3] was 38% and the Activity [7] was “Antagonist”. It also gave an RBA [8] of 46%.
For C[C@]12CC[C@H]3[C@@H](CCC4CC(=O)CC[C@@H]43)[C@@H]1CC[C@@H]2O (stereo partly drawn), the relative binding affinity (RBA) [9] was 59 and the Relative activity [10] was 0.1.
CC12C=CC(=O)C=C1CCC1C2C=CC2(C)C1CC[C@@]21CCC(=O)O1 (stereo partly drawn) was tested, and the Activity [1] was “inactive”, the RBA [2] was 71% and the RBA [11] was 7.5%. For the same compound, the Activity [12] was “Agonist” and the RBA [4] was 120%.
CC12CCC(=O)C=C1C1CC1C1C2C=CC2(C)C1C1CC1[C@@]21CCC(=O)O1 (stereo partly drawn) was tested, and the Activity [1] was “inactive”, the RBA [2] was 760% and the RBA [11] was 540%. It also gave an RBA [8] of 300%.
In the case of CC(C)(C)C(=O)S[C@@H]1CC2=CC(=O)C=CC2(C)C2C=CC3(C)C(CC[C@@]34CCC(=O)O4)C21 (stereo partly drawn), the RBA [2] is reported as 530%, the RBA [3] is reported as 18% and the Activity [7] is reported as “Antagonist”. The Activity [13] was “Antagonist”, the Activity [14] was “inactive” and the RBA [4] was 1000%.
CC(=O)[C@H]1CC[C@H]2[C@@H]3CCC4=CC(=O)CC[C@@H]4[C@H]3CC[C@]12C was tested, and the relative binding affinity (RBA) [15] was 650 and the Relative activity [16] was 10.7.
For CC(=O)S[C@@H]1CC2=CC(=O)CC[C@]2(C)[C@H]2CC[C@@]3(C)[C@@H](CC[C@@]34CCC(=O)O4)[C@H]12, the Activity [1] was “inactive”, the RBA [2] was 15% and the Activity [7] was “Antagonist”. The RBA [11] was 2.6%, the Activity [13] was “Antagonist” and the RBA [4] was 3.2%.
C[C@]12CCC(=O)C=C1CC[C@@H]1[C@@H]2[C@H]2C[C@]3(CO2)[C@@H](C(=O)CO)CC[C@@H]13 gave a relative binding affinity (RBA) [5] of 50.
CC(=O)[C@H]1CC[C@H]2[C@@H]3CCC4=CC(=O)CC[C@]4(C)[C@H]3C=C[C@]12C gave a relative binding affinity (RBA) [15] of 220 and a Relative activity [16] of 3.
